Laboratory results taken from BindingDB's records for doi:10.1016/j.bmcl.2005.07.045 (Shanghai Second Medical University, 2005).

Molecular target: Muscarinic acetylcholine receptor M1/M2/M3/M4/M5
Assay: Agonistic activity against Muscarinic acetylcholine receptor of guinea pig ileal longitudinal muscle
Method in brief: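 Ileal longitudinal muscle strips (1.5 cm) in 10 ml organ baths under 500 mg tension, equilibrated 30 min with bath fluid changed every 10 min. Isotonic contractions recorded during cumulative addition, about 3-fold concentration steps once each response is steady. Response expressed as percent of carbachol maximum. pEC50 determined graphically from dose–response curves, mean of three tests, t test.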

`CCCC(=O)OC1CC2CC(OC(C)=O)C(C1)N2C` (centres undefined) gave an EC50 of 5.01 µM.

Molecule `CC(=O)OC1CC2CC(OC(=O)/C=C\c3ccccc3)CC1N2C` (centres undefined) has an EC50 of 117 µM.

Molecule `CC(=O)OC1CC2CC(Cl)CC1N2C` (centres undefined) has an EC50 of 11.4 µM.

With `CC(=O)OC1CC2CCC(C1)N2C` (centres undefined) the EC50 was 79.4 µM.

Work on `COc1ccc(C(=O)OC2CC3CC(OC(C)=O)C(C2)N3C)cc1` (centres undefined) yielded an EC50 of 30.1 µM.

`CCCCCCC(=O)OC1CC2CC(OC(C)=O)C(C1)N2C` (centres undefined) was tested, and the EC50 was 0.0269 µM.

With `COc1ccc(S(=O)(=O)OC2CC3CC(OC(C)=O)C(C2)N3C)cc1` (centres undefined) the EC50 was 0.0933 µM.

In the case of `CCCCCC(=O)OC1CC2CC(OC(C)=O)C(C1)N2C` (centres undefined), the EC50 is reported as 0.00646 µM.

`CCCCCC(=O)OC1CC2CC(OC(=O)CCCCC)C(C1)N2C` (centres undefined) gave an EC50 of 0.00479 µM.

With `CC(=O)OC1CC2CC(=O)CC1N2C` (centres undefined) the EC50 was 14.7 µM.

`CCC(=O)OC1CC2CC(OC(=O)CC)C(C1)N2C` (centres undefined) showed an EC50 of 42.6 µM.

For `CCCCCCCCCC(=O)OC1CC2CC(OC(C)=O)C(C1)N2C` (centres undefined), the EC50 was 0.263 µM.

In the case of `CC(=O)OC1CC2NC1CCC2O` (centres undefined), the EC50 is reported as 0.0794 µM.

For `CC(=O)OC1CC2CCCC1N2C` (centres undefined) [Acetic acid 8-methyl-8-aza-bicyclo[3.2.1]oct-6-yl ester], the EC50 was 24.5 µM.

`CC(=O)OC1CC2CC(OS(=O)(=O)c3ccc([N+](=O)[O-])cc3)CC1N2C` (centres undefined) gave an EC50 of 0.0447 µM.

Work on `CC(=O)OC1CC2CC(OS(=O)(=O)c3ccccc3)CC1N2C` (centres undefined) yielded an EC50 of 0.0501 µM.

Work on `CC(=O)OC1CC2CC(OC(C)=O)C(C1)N2C` (centres undefined) yielded an EC50 of 4.46 µM.

For `CCCCCCCC(=O)OC1CC2CC(OC(C)=O)C(C1)N2C` (centres undefined), the EC50 was 0.00174 µM.

In the case of `CC(=O)OC1CC2CCCC1N2` (centres undefined) [Acetic acid 8-aza-bicyclo[3.2.1]oct-6-yl ester], the EC50 is reported as 0.00617 µM.

`CC(=O)OC1CC2CC(OC(=O)c3ccc(C)cc3)CC1N2C` (centres undefined) was tested, and the EC50 was 4.36 µM.

Work on `CN1C2CC(=O)CC1C(O)C2` (centres undefined) yielded an EC50 of 407 µM.

For `CC(=O)OC1CC2CC(OC(=O)/C=C\c3ccccc3)CC1N2` (centres undefined), the EC50 was 1.99 µM.

In the case of `CC(=O)OC1CC2CC(OS(=O)(=O)c3ccc(C)cc3)CC1N2C` (centres undefined), the EC50 is reported as 0.104 µM.

`CC(=O)OC1CC2CC(OS(=O)(=O)c3cccc(C)c3)CC1N2C` (centres undefined) showed an EC50 of 0.0891 µM.
